IMP-1 inh – blocks Pseudomonas aeruginosa IMP-1 metallo-beta-lactamase | 290,000 compounds, 0.45% hits | AID 1556 | inhibition, % at 5.6 µM | purified IMP-1, nitrocefin hydrolysis, epi-absorbance fluorescence;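 active means inhibition above the mean plus 3 SD of all compounds in the same screening run, cut at about 4.5% in these data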;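 further: 0% = IMP-1 with DMSO and 100% = DMSO wells lacking enzyme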
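System: purified IMP-1; amount: IMP-1 0.2 nM before substrate addition; compound: single dose, 5.6 µM; times: 25 °C, 15 min preincubation, 25 min reaction; signal: Epi-absorbance via hydrolysed-nitrocefin quenching of white-plate fluorescence, 480/530 nm, EDTA stop; benchmarks: DMSO with and without IMP-1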
dFosB act – mouse delta FosB homodimer activation. P13346. 340,000 compounds, 0.99% hits. activation, % at 25 µM. purified delta FosB, TAMRA-CDK5 oligo fluorescence polarization; percent of positive-control signal above neutral wells. AID 493131;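 active means mean activation above about 17%, with every replicate also reaching it, limit read from the data, passing the limit was not always enough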
Target sequence (P13346 whole entry, looked up): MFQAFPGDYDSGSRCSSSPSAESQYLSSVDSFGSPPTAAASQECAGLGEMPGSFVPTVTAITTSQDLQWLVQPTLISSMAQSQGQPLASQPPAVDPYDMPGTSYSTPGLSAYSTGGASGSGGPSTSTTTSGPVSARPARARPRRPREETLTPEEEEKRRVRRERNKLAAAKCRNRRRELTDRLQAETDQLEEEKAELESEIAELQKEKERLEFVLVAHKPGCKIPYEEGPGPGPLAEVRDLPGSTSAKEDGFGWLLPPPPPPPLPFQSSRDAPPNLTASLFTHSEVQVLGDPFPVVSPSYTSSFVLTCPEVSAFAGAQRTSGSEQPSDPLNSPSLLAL
m5-HT2A agonist – mouse HTR2A agonism via beta-arrestin recruitment | 360,000 compounds, 0.66% hits | activation, % at 7.6 µM | P35363 | CHO-K1 mHTR2A beta-arrestin complementation, luminescence; percent of 30 µM serotonin response;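 active means activation above a run cutoff, the mean activation of all tested compounds plus 3 SD, cut at about 14% in these data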;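 further: 0% = plate median of compound wells and 100% = 30 µM serotonin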
VIM-2 inhibitor – blocks Pseudomonas aeruginosa VIM-2 metallo-beta-lactamase. purified VIM-2, nitrocefin hydrolysis, epi-absorbance fluorescence. inhibition, % at 5.6 µM. 290,000 compounds, 0.89% hits. AID 1527;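 active means inhibition above the mean of all tested compounds plus 3 SD, cutoff set per screening run, cut at about 7.5% in these data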;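 further: red hydrolysis product quenches plate fluorescence so inhibitors raise well fluorescence; 0% = enzyme with DMSO and 100% = DMSO without enzyme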
OPRM1 ag – activates human mu opioid receptor in HTR2A counterscreen. shares compounds with m5-HT2A agonist. U2OS OPRM1 beta-arrestin PathHunter, luminescence; DMSO 0%, DAMGO 9.3 µM 100%. activation, % at 9.3 µM. 2,300 compounds, 5.3% hits. AID 624380;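 active means mean activation above the mean of DMSO-only wells plus 3 SD, cut at about 0.5% in these data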
m5-HT2A ag conf – confirmation of mouse HTR2A serotonin receptor agonists | shares compounds with m5-HT2A agonist | CHO-K1 PathHunter beta-arrestin recruitment, luminescence; DMSO 0%, 30 µM serotonin 100% | activation, % at 7.6 µM | 2,300 compounds, 19% hits | AID 624381;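 active means mean activation across triplicates above the hit threshold derived in the original primary screen, cut at about 15% in these data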
The depositor's hits bear a star. The list is not random: actives were taken first. Their share in the collection is about 2.5%.

What do the screens show for `C=C(C)C1CC=C(CN2CC(C)OC(C)C2)CC1` (stereo not drawn)?
IMP-1 inh: 0.8; dFosB act: -13.4; m5-HT2A agonist: 1.3; VIM-2 inhibitor: -0.1

Results for Cc1cc(C)cc(-n2c(C)cc(/C=C3\C(=N)N4N=C(CC(C)C)SC4=NC3=O)c2C)c1 ?
IMP-1 inh: -4.0; dFosB act: -19.2; m5-HT2A agonist: 18.1*; VIM-2 inhibitor: -0.6; OPRM1 ag: -0.5; m5-HT2A ag conf: -1.8

How did O=C(COc1cc(Cl)c(Cl)cc1Cl)Nc1cccc(O)c1 do in these assays?
IMP-1 inh: -0.9; dFosB act: -3.2; m5-HT2A agonist: 21.8*; VIM-2 inhibitor: -0.1; OPRM1 ag: 0.2; m5-HT2A ag conf: -1.2

Results for O=S(=O)(c1ccc2nnn(O)c2c1)N1CCCCC1 ?
IMP-1 inh: -2.2; dFosB act: -6.7; m5-HT2A agonist: 19.6*; VIM-2 inhibitor: -2.0; OPRM1 ag: -0.6; m5-HT2A ag conf: -5.1

How did Cc1noc(C)c1S(=O)(=O)N1CCC(C(=O)N2CCC(N3CCCCC3)CC2)CC1 do in these assays?
dFosB act: -5.0; m5-HT2A agonist: 34.5*; OPRM1 ag: -0.5; m5-HT2A ag conf: -4.1

Results for COC(=O)[C@@]1(Cc2ccc(F)cc2)[C@@H]2[C@@H](CC(=O)[C@H]2CC(=O)C(=O)N(C)C)CN1C(=O)c1ccccc1 ?
IMP-1 inh: 1.7; dFosB act: 2.2; m5-HT2A agonist: 1.5; VIM-2 inhibitor: 1.2

What do the screens show for `O=C(COC(=O)c1c2c(nc3ccccc13)/C(=C/c1cccc([N+](=O)[O-])c1)CCC2)NC1CCS(=O)(=O)C1` (stereo not drawn)?
IMP-1 inh: -0.7; dFosB act: -3.1; m5-HT2A agonist: 1.3; VIM-2 inhibitor: -1.0

How did CCc1ccc(C(=O)C(C)OC(=O)Cn2cnc3c2c(=O)n(C)c(=O)n3C)cc1 (stereo not drawn) do in these assays?
dFosB act: 3.4; m5-HT2A agonist: 17.0*; OPRM1 ag: -0.6; m5-HT2A ag conf: -1.5

How did O=C(Cc1ccc([N+](=O)[O-])cc1)Oc1ccccc1 do in these assays?
dFosB act: 5.1; m5-HT2A agonist: -1.1

What do the screens show for `Cc1nc2c([nH]1)C1(CCN(Cc3ccccc3)CC1)C(C#N)=C(N)O2`?
IMP-1 inh: 0.2; dFosB act: -10.4; m5-HT2A agonist: 33.1*; VIM-2 inhibitor: 4.8; OPRM1 ag: -0.3; m5-HT2A ag conf: -0.1

What do the screens show for `CC(=O)NCc1cc(-c2nn(C)c(=O)c3ccccc23)ccc1C`?
IMP-1 inh: -4.6; dFosB act: -10.6; m5-HT2A agonist: -3.9; VIM-2 inhibitor: 1.7

Results for COc1ccccc1N1CCN(C(=O)CSc2nc3ccccc3[nH]2)CC1 ?
IMP-1 inh: 0.6; dFosB act: -1.2; m5-HT2A agonist: 14.7*; VIM-2 inhibitor: -3.6; OPRM1 ag: -0.3; m5-HT2A ag conf: -0.4

How did COc1ccc(N2CCN(C(=O)Cc3ccc(Br)cc3)CC2)cc1 do in these assays?
IMP-1 inh: -0.9; dFosB act: -6.2; m5-HT2A agonist: -0.7; VIM-2 inhibitor: 0.4

How did COc1cccc2c1Oc1ncccc1N(C(=O)CCC(=O)NCc1ccccc1Cl)C2 do in these assays?
IMP-1 inh: -3.3; dFosB act: -5.0; m5-HT2A agonist: 17.3*; VIM-2 inhibitor: -0.1; OPRM1 ag: -0.5; m5-HT2A ag conf: 0.9

How did Cc1cc(-c2onc(C)c2C(N)=O)no1 do in these assays?
IMP-1 inh: 1.0; dFosB act: -2.3; m5-HT2A agonist: 2.4; VIM-2 inhibitor: -3.3

How did CC(C)Cc1cc(C(=O)Nc2sc3c(c2C#N)CCC3)no1 do in these assays?
IMP-1 inh: -4.0; dFosB act: -10.0; m5-HT2A agonist: 17.4*; VIM-2 inhibitor: -1.2; OPRM1 ag: 0.3; m5-HT2A ag conf: 4.5

Results for CCOC(=O)CNC(=S)N(CCCN1CCCC1)Cc1cccs1 ?
IMP-1 inh: -0.6; dFosB act: -0.6; m5-HT2A agonist: 29.2*; VIM-2 inhibitor: -1.2; OPRM1 ag: -0.5; m5-HT2A ag conf: 9.7

What do the screens show for `CSc1nnc2c3ccccc3n(CCc3ccccc3)c2n1`?
IMP-1 inh: -2.6; dFosB act: -16.9; m5-HT2A agonist: 3.8; VIM-2 inhibitor: -1.5

Compound activity from PubChem.
